# Data: ChEMBL document CHEMBL2417550, “Inhibition of the Escherichia coli 6-oxopurine phosphoribosyltransferases by nucleoside phosphonates: potential for new antibacterial agents” (J Med Chem, 2013)
# Active and inactive are the calls of the source. The rule behind the calls is not given here.
# Experiments:
# A549 = assay: Cytotoxicity against human A549 cells after 4 days by coulter counter analysis; type: cell-based; conditions: A549, 96 h
# [1] = tested on: Mycobacterium tuberculosis; assay: Antimycobacterial activity against Mycobacterium tuberculosis H37Ra ATCC 25177 after 5 days by resazurin reduction assay; type: functional, organism-based; conditions: H37Ra ATCC 25177, 120 h
# In short: (§1)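 M. tuberculosis H37Ra grown at 37 °C in 7H9 with OADC, 0.5% glycerol, 0.05% Tween-80 for about 14 days to mid-exponential phase (OD600 0.4−0.8). Diluted to OD600 0.001 (about 2 × 10^4 CFU/ml) in 7H9S with 0.5% DMSO and exposed to serially diluted compounds. Incubated 5 days at 37 °C, then resazurin added. Fluorescence (ex 530/em 580 nm) read 30 h later. Signal normalised to no-inhibitor and no-bacteria controls to give IC50.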
# [2] = Inhibition of Escherichia coli HPRT expressed in Escherichia coli SPhi606 using hypoxanthine as substrate by spectrophotometric analysis
# In short: (§2)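 Enzymes (wild-type XGPRT, HPRT, and the XGPRT mutant lacking six flexible-loop residues) were expressed in E. coli SΦ606, purified to homogeneity and stored at −70 °C in 0.1 M Tris-HCl, 10 mM MgCl2, 1 mM DTT, pH 7.4. Ki was determined spectrophotometrically. Fixed base was 60 μM: guanine for XGPRT, hypoxanthine for HPRT. PRib-PP was varied from 14 to 1000 μM, and inhibitor from 0.1 to 140 μM.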
# [3] = Inhibition of Escherichia coli XGPRT expressed in Escherichia coli SPhi606 using guanine as substrate by spectrophotometric analysis; in short: as §2
# [4] = Inhibition of Escherichia coli recombinant XGPRT mutant expressed in Escherichia coli SPhi606 using guanine as substrate by spectrophotometric analysis; in short: as §2
# Escherichia coli [5] = assay: (§3) Non-competitive inhibition of Escherichia coli HPRT expressed in Escherichia coli SPhi606 using hypoxanthine as substrate by spectrophotometric analysis in presence of PRib-PP; in short: as §2
# [6] = Selectivity index, ratio of EC50 for human A549 cells to MIC50 for Mycobacterium tuberculosis H37Ra ATCC 25177; type: functional
# [7] = tested on: Mycobacterium tuberculosis; assay: Antimycobacterial activity against Mycobacterium tuberculosis H37Ra ATCC 25177 at >= 250 uM after 5 days by resazurin reduction assay; type: functional, organism-based; in short: as §1
# Escherichia coli [8] = assay: Competitive inhibition of Escherichia coli XGPRT expressed in Escherichia coli SPhi606 using guanine as substrate by spectrophotometric analysis in presence of PRib-PP; in short: as §2
# [9] = Competitive inhibition of Escherichia coli XGPRT expressed in Escherichia coli SPhi606 using guanine as substrate by spectrophotometric analysis in presence of pyrophosphate
# In short: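 Ki was determined spectrophotometrically on purified XGPRT expressed in E. coli SΦ606, with guanine fixed at 60 μM. PRib-PP was varied from 14 to 1000 μM, and inhibitor from 0.1 to 140 μM. Pyrophosphate (33 μM) was added to the assay mixture along with the inhibitor.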
# [10] = as §3; in short: as §2
# [11] = Binding affinity to Escherichia coli XGPRT
SMILES,Ki [2],Ki [3],Ki [4],further results
CC(C)(C)C(=O)SCCOP(=O)(CC(=O)N1CC[C@H](n2cnc3c(=O)[nH]c(N)nc32)C1)OCCSC(=O)C(C)(C)C,–,–,–,EC50 (A549): > 300 µM; IC50 [1]: 5 µM; MIC99 [1]: 20 µM
O=c1[nH]cnc2c1ncn2CC(O)COCP(=O)(O)O (centres undefined),73 µM,16 µM,> 200 µM,inhibition (Escherichia coli [5]): Active
O=c1[nH]cnc2c1ncn2CC(COCP(=O)(O)O)COCP(=O)(O)O,0.8 µM,–,–,Selectivity Index [6]: 4; Activity [7]: inactive
Nc1nc2c(ncn2[C@H]2CN(C(=O)CP(=O)(O)O)C[C@H]2O)c(=O)[nH]1,–,2.2 µM,3 µM,inhibition (Escherichia coli [8]): Active
Nc1nc2c(ncn2C(COCP(=O)(O)O)COCP(=O)(O)O)c(=O)[nH]1,–,3 µM,16 µM,–
Nc1nc2c(ncn2CC(COCP(=O)(O)O)COCP(=O)(O)O)c(=O)[nH]1,–,0.01 µM,0.24 µM,Selectivity Index [6]: >=17; Activity [7]: inactive
Nc1nc2c(ncn2CC(O)COCP(=O)(O)O)c(=O)[nH]1 (centres undefined),> 700 µM,–,≥ 3 µM,Ki [9]: 0.32 µM; Ki [10]: 35 µM
Nc1nc2c(ncn2CCOCCP(=O)(O)O)c(=O)[nH]1,–,0.7 µM,11 µM,–
O=C(CP(=O)(O)O)N1CC[C@@H](n2cnc3c(=O)[nH]cnc32)C1,35 µM,> 200 µM,> 200 µM,–
CCOC(=O)[C@H](Cc1ccccc1)NP(=O)(COCC(COCP(=O)(N[C@@H](Cc1ccccc1)C(=O)OCC)N[C@@H](Cc1ccccc1)C(=O)OCC)Cn1cnc2c(=O)[nH]cnc21)N[C@@H](Cc1ccccc1)C(=O)OCC,–,–,–,EC50 (A549): 100 µM; IC50 [1]: 5 µM; MIC99 [1]: 20 µM
Nc1nc2c(ncn2[C@@H]2CN(C(=O)CP(=O)(O)O)C[C@H]2OC(=O)CP(=O)(O)O)c(=O)[nH]1,–,0.4 µM,2.6 µM,inhibition (Escherichia coli [8]): Active
Nc1nc2c(ncn2C(COCP(=O)(O)O)C(O)COCP(=O)(O)O)c(=O)[nH]1 (centres undefined),–,21 µM,14 µM,–
CCOC(=O)[C@H](Cc1ccccc1)NP(=O)(COCC(COCP(=O)(N[C@@H](Cc1ccccc1)C(=O)OCC)N[C@@H](Cc1ccccc1)C(=O)OCC)Cn1cnc2c(=O)[nH]c(N)nc21)N[C@@H](Cc1ccccc1)C(=O)OCC,–,–,–,EC50 (A549): > 300 µM; IC50 [1]: 5 µM; MIC99 [1]: 20 µM
O=c1[nH]cnc2c1ncn2C(COCP(=O)(O)O)COCP(=O)(O)O,–,73 µM,–,–
CCOC(=O)[C@H](Cc1ccccc1)NP(=O)(CCOCC(Cn1cnc2c(=O)[nH]c(N)nc21)OCCP(=O)(N[C@@H](Cc1ccccc1)C(=O)OCC)N[C@@H](Cc1ccccc1)C(=O)OCC)N[C@@H](Cc1ccccc1)C(=O)OCC (some centres undefined),–,–,–,EC50 (A549): 100 µM; IC50 [1]: 5 µM; MIC99 [1]: 20 µM
Nc1nc2c(ncn2[C@@H]2CN(C(=O)CP(=O)(O)O)C[C@@H]2O)c(=O)[nH]1,–,> 250 µM,> 250 µM,–
O=c1[nH]cnc2c1ncn2CCOCCP(=O)(O)O,17 µM,1.5 µM,46 µM,–
Nc1nc2c(ncn2[C@@H]2O[C@H](COP(=O)(O)O)[C@@H](O)[C@H]2O)c(=O)[nH]1,526 µM,–,120 µM,Ki [11]: 4.5 µM
Nc1nc2c(ncn2CC(COCCP(=O)(O)O)OCCP(=O)(O)O)c(=O)[nH]1 (centres undefined),–,0.11 µM,–,Selectivity Index [6]: >=17; Activity [7]: inactive
Nc1nc2c(ncn2[C@H]2CCN(C(=O)CP(=O)(O)O)C2)c(=O)[nH]1,–,0.23 µM,3 µM,Selectivity Index [6]: >=17; inhibition (Escherichia coli [8]): Active; Activity [7]: inactive
